Measurements: ChEMBL document CHEMBL1142184, “Treatment and outcomes of infections by methicillin-resistant Staphylococcus aureus at an ambulatory clinic” (2007)

Experiments:
Staphylococcus aureus [1] = assay: Antibacterial activity against methicillin-resistant Staphylococcus aureus isolates from skin or soft tissue infection outpatients; assay type: functional
In short: (§1)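 Isolates came from S. aureus-positive wound cultures. Clinicians took these at their discretion when resistant infection was suspected, in clinic patients with signs or symptoms of skin or soft tissue infection. Only cases with recorded antibiotic sensitivities were included. Nasal carriage cultures and outside-hospital cases lacking culture data were excluded. Yearly susceptibility trends used the Mantel score test, two-sided.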

Staphylococcus aureus [2] = assay: Antibacterial activity against methicillin-susceptible Staphylococcus aureus isolates from skin or soft tissue infection outpatients; assay type: functional; in short: as §1

Row | SMILES | Activity (Staphylococcus aureus [1]) | Activity (Staphylococcus aureus [2])
1 | Cc1nnc(SCC2=C(C(=O)O)N3C(=O)[C@@H](NC(=O)Cn4cnnn4)[C@H]3SC2)s1 [CEFAZOLIN] | 100% | 0%
2 | C[C@H]1COc2c(N3CCN(C)CC3)c(F)cc3c(=O)c(C(=O)O)cn1c23.C[C@H]1COc2c(N3CCN(C)CC3)c(F)cc3c(=O)c(C(=O)O)cn1c23.O [LEVOFLOXACIN] | 33.3% | 0%
3 | CCC[C@@H]1C[C@@H](C(=O)NC(C(C)Cl)[C@H]2O[C@H](SC)[C@H](O)[C@@H](O)[C@H]2O)N(C)C1 (single isomer, unassigned) [CLINDAMYCIN] | 48.2% | 7%
4 | CN[C@H](CC(C)C)C(=O)N[C@H]1C(=O)N[C@@H](CC(N)=O)C(=O)N[C@H]2C(=O)N[C@H]3C(=O)N[C@H](C(=O)N[C@H](C(=O)O)c4cc(O)cc(O)c4-c4cc3ccc4O)[C@H](O)c3ccc(c(Cl)c3)Oc3cc2cc(c3O[C@@H]2O[C@H](CO)[C@@H](O)[C@H](O)[C@H]2O[C@H]2C[C@](C)(N)[C@H](O)[C@H](C)O2)Oc2ccc(cc2Cl)[C@H]1O [VANCOMYCIN] | 0% | 0%
5 | CN(C)[C@@H]1C(O)=C(C(N)=O)C(=O)[C@@]2(O)C(O)=C3C(=O)c4c(O)cccc4[C@@](C)(O)[C@H]3C[C@@H]12 [TETRACYCLINE] | 53.8% | 0%
6 | CO[C@H]1/C=C/O[C@@]2(C)Oc3c(C)c(O)c4c(O)c(c(/C=N/N5CCN(C)CC5)c(O)c4c3C2=O)NC(=O)/C(C)=C\C=C\[C@H](C)[C@H](O)[C@@H](C)[C@@H](O)[C@@H](C)[C@H](OC(C)=O)[C@@H]1C [RIFAMPIN] | – | 0%
7 | CC[C@H]1OC(=O)[C@H](C)[C@@H](O[C@H]2C[C@@](C)(OC)[C@@H](O)[C@H](C)O2)[C@H](C)[C@@H](O[C@@H]2O[C@H](C)C[C@H](N(C)C)[C@H]2O)[C@](C)(O)C[C@@H](C)C(=O)[C@H](C)[C@@H](O)[C@]1(C)O [ERYTHROMYCIN] | 93.8% | 57.9%
8 | O=C(N[C@H](CO)[C@H](O)c1ccc([N+](=O)[O-])cc1)C(Cl)Cl [CHLORAMPHENICOL] | – | 0%
9 | O=C(O)c1cn(C2CC2)c2cc(N3CCNCC3)c(F)cc2c1=O [CIPROFLOXACIN] | 78.5% | 8.8%
